In ChEMBL document CHEMBL1124840 (J Med Chem, 1990):
Calls of active or inactive are those of the source. No cut-off for these calls is given here. Positions of bridges follow the written chain, without caps; N, C: chain ends. Non-standard residues stand in square brackets, D forms with d. Residues, ends and D or L forms follow the SMILES beside them. Pen = CC(C)(S)[C@H](N)C(=O)O; hCys = N[C@@H](CCS)C(=O)O; Sar = CNCC(=O)O

What was measured:
[1] = biological target: T1, Angiotensin II receptor (AT-1) type-1 (Rattus norvegicus, UniProt P29089+P25095); assay: Concentration required to 50% inhibition in specific binding of [125- I]A-II to Angiotensin II receptor in rat uterine membrane; type: cell membranes
T1 sequence (P29089 whole entry): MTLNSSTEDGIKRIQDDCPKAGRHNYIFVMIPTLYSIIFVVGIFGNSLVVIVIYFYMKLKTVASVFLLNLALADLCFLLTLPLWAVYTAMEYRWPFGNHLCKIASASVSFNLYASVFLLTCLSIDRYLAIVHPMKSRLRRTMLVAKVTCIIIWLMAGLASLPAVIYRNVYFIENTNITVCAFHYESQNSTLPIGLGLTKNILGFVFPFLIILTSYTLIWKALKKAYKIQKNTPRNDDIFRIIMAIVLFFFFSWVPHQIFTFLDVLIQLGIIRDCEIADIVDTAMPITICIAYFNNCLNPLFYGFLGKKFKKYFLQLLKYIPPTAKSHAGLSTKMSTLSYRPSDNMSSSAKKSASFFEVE
T1 sequence (P25095 whole entry): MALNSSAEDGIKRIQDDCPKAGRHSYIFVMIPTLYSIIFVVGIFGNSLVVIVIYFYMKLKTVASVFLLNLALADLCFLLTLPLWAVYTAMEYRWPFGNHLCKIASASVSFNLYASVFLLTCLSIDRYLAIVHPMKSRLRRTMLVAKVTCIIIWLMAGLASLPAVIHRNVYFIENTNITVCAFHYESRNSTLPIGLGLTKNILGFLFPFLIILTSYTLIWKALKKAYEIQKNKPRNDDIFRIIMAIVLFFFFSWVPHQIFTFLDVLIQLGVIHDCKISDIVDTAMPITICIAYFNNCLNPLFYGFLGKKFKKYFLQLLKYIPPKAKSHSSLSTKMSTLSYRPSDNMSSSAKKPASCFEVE
How it was run: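 Rat uterine membranes were homogenized in ice-cold Dulbecco's PBS with 5 mM EDTA, spun at 1500g then 100000g, and resuspended in 2 mM EGTA/50 mM Tris-HCl pH 7.5. Nonspecific binding was defined with 10 µM AII. IC50 came from nonlinear least-squares fits, triplicate means.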

Oryctolagus cuniculus [2] = species on record: Oryctolagus cuniculus; assay: No contractile activity was observed up to 10 uM concentration in rabbit aortic rings relative to angiotensin II; NA = no activity; type: functional; conditions: Aorta
How it was run: (§1)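 Aortic rings were taken from male New Zealand white rabbits (2–2.5 kg) and tested at analogue concentrations up to 10 µM. Potency is relative to the AII concentration/response curve run at the same time on a paired ring from the same aorta.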

Oryctolagus cuniculus [3] = species on record: Oryctolagus cuniculus; assay: No contractile activity was observed up to 10 uM concentration in rabbit aortic rings; NA = no activity; type: functional; conditions: Aorta
How it was run: (§2)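 Aortic rings were taken from male New Zealand white rabbits (2–2.5 kg) and tested at analogue concentrations up to 10 µM. pD2 was calculated from the analogue's concentration/response curve.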

Oryctolagus cuniculus [4] = species on record: Oryctolagus cuniculus; assay: Contractile activity in rabbit aortic rings.; type: functional, Aorta; how it was run: as §2
Oryctolagus cuniculus [5] = species on record: Oryctolagus cuniculus; assay: Contractile activity in rabbit aortic rings relative to angiotensin II.; type: functional, Aorta; how it was run: as §1
[6] = biological target: Type-1 angiotensin II receptor (Oryctolagus cuniculus) (UniProt P34976); assay: pA2 value for Angiotensin II receptor
Chain of Type-1 angiotensin II receptor (Oryctolagus cuniculus) (P34976 whole entry, looked up): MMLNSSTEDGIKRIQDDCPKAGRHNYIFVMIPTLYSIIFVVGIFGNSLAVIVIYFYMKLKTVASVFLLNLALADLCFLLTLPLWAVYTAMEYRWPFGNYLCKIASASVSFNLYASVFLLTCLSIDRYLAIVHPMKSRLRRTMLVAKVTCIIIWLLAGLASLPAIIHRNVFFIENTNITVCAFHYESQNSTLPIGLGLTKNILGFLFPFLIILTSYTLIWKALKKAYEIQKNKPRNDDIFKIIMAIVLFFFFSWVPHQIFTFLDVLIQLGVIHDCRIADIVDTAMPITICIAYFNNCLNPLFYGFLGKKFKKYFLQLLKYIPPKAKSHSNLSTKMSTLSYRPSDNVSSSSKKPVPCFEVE

Row | Molecule | IC50 [1] | Kb [6] | Relative potency (Oryctolagus cuniculus [2]) | pD2 (Oryctolagus cuniculus [3]) | pD2 (Oryctolagus cuniculus [4]) | Relative potency (Oryctolagus cuniculus [5])
1 | NC(N)=NCCC[C@H](NC(=O)[C@@H](N)CC(=O)O)C(=O)N[C@H]1CSSC[C@H](C(=O)N[C@@H](Cc2c[nH]cn2)C(=O)N2CCC[C@H]2C(=O)N[C@@H](Cc2ccccc2)C(=O)O)NC(=O)[C@H](Cc2ccc(O)cc2)NC1=O | 10 µM | – | inactive | inactive | – | –
2 | CC(=O)NCSC[C@H](NC(=O)[C@H](CCCN=C(N)N)NC(=O)[C@@H](N)CC(=O)O)C(=O)N[C@@H](Cc1ccc(O)cc1)C(=O)N[C@@H](CSCNC(C)=O)C(=O)N[C@@H](Cc1c[nH]cn1)C(=O)N1CCC[C@H]1C(=O)N[C@@H](Cc1ccccc1)C(=O)O | 10 µM | – | – | – | <5 | <0.0001
3 | NC(N)=NCCC[C@H](NC(=O)[C@@H](N)CC(=O)O)C(=O)N[C@@H]1CSSC[C@@H](C(=O)N[C@@H](Cc2c[nH]cn2)C(=O)N2CCC[C@H]2C(=O)N[C@@H](Cc2ccccc2)C(=O)O)NC(=O)[C@H](Cc2ccc(O)cc2)NC1=O | – | – | inactive | inactive | – | –
4 | CC1(C)SSC[C@H](NC(=O)[C@H](CCCN=C(N)N)NC(=O)[C@@H](N)CC(=O)O)C(=O)N[C@@H](Cc2ccc(O)cc2)C(=O)N[C@@H]1C(=O)N[C@@H](Cc1c[nH]cn1)C(=O)N1CCC[C@H]1C(=O)N[C@@H](Cc1ccccc1)C(=O)O (H-DRCY[Pen]HPF-OH; disulfide 3-5) | 0.0013 µM | – | – | – | 5.8 | 0.001
5 | NC(N)=NCCC[C@H](NC(=O)[C@@H](N)CC(=O)O)C(=O)N[C@H]1CCSSC[C@@H](C(=O)N[C@@H](Cc2c[nH]cn2)C(=O)N2CCC[C@H]2C(=O)N[C@@H](Cc2ccccc2)C(=O)O)NC(=O)[C@H](Cc2ccc(O)cc2)NC1=O (H-DR[hCys]YCHPF-OH; disulfide 3-5) | 0.01 µM | – | – | – | 5.91 | 0.001
6 | CC[C@H](C)[C@H](NC(=O)[C@H](Cc1ccc(O)cc1)NC(=O)[C@@H](NC(=O)[C@H](CCCNC(=N)N)NC(=O)[C@@H](N)CC(=O)O)C(C)C)C(=O)N[C@@H](Cc1cnc[nH]1)C(=O)N1CCC[C@H]1C(=O)N[C@@H](Cc1ccccc1)C(=O)O [ANGIOTENSIN II] | – | – | – | – | 8.81 | –
7 | H-DRVYCHPF-OH | 0.02 µM | – | – | – | 7.21 | 0.031

More lines, main results first:

Row | IC50 [1] | Kb [6] | Molecule | Relative potency (Oryctolagus cuniculus [2]) | pD2 (Oryctolagus cuniculus [3]) | pD2 (Oryctolagus cuniculus [4]) | Relative potency (Oryctolagus cuniculus [5])
8 | 10 µM | – | CC(=O)NCSC[C@H](NC(=O)[C@H](CCCN=C(N)N)NC(=O)[C@@H](N)CC(=O)O)C(=O)N[C@@H](Cc1ccc(O)cc1)C(=O)N[C@H](CSCNC(C)=O)C(=O)N[C@@H](Cc1c[nH]cn1)C(=O)N1CCC[C@H]1C(=O)N[C@@H](Cc1ccccc1)C(=O)O | inactive | inactive | – | –
9 | > 10 µM | – | CC(=O)NCSC[C@H](NC(=O)[C@H](Cc1ccc(O)cc1)NC(=O)[C@@H](CSCNC(C)=O)NC(=O)[C@H](CCCN=C(N)N)NC(=O)[C@@H](N)CC(=O)O)C(=O)N[C@@H](Cc1c[nH]cn1)C(=O)N1CCC[C@H]1C(=O)N[C@@H](Cc1ccccc1)C(=O)O | inactive | inactive | – | –
10 | 0.043 µM | – | NC(N)=NCCC[C@H](NC(=O)[C@@H](N)CC(=O)O)C(=O)N[C@H]1CSSC[C@@H](C(=O)N[C@@H](Cc2c[nH]cn2)C(=O)N2CCC[C@H]2C(=O)N[C@@H](Cc2ccccc2)C(=O)O)NC(=O)[C@H](Cc2ccc(O)cc2)NC1=O | – | – | <5 | <0.0001
11 | 0.013 µM | – | NC(N)=NCCC[C@H](NC(=O)[C@@H](N)CC(=O)O)C(=O)N[C@H]1CSSCC[C@@H](C(=O)N[C@@H](Cc2c[nH]cn2)C(=O)N2CCC[C@H]2C(=O)N[C@@H](Cc2ccccc2)C(=O)O)NC(=O)[C@H](Cc2ccc(O)cc2)NC1=O (H-DRCY[hCys]HPF-OH; disulfide 3-5) | – | – | 6.98 | 0.012
12 | 0.058 µM | – | CC1(C)SSC[C@@H](C(=O)N[C@@H](Cc2c[nH]cn2)C(=O)N2CCC[C@H]2C(=O)N[C@@H](Cc2ccccc2)C(=O)O)NC(=O)[C@H](Cc2ccc(O)cc2)NC(=O)[C@H]1NC(=O)[C@H](CCCN=C(N)N)NC(=O)[C@@H](N)CC(=O)O (H-DR[Pen]YCHPF-OH; disulfide 3-5) | – | – | 5 | 0.0001
13 | 0.0026 µM | – | CC1(C)SSC(C)(C)[C@@H](C(=O)N[C@@H](Cc2c[nH]cn2)C(=O)N2CCC[C@H]2C(=O)N[C@@H](Cc2ccccc2)C(=O)O)NC(=O)[C@H](Cc2ccc(O)cc2)NC(=O)[C@H]1NC(=O)[C@H](CCCN=C(N)N)NC(=O)[C@@H](N)CC(=O)O (H-DR[Pen]Y[Pen]HPF-OH; disulfide 3-5) | – | – | 5 | 0.0001
14 | 0.0021 µM | – | NC(N)=NCCC[C@H](NC(=O)[C@@H](N)CC(=O)O)C(=O)N[C@H]1CCSSCC[C@@H](C(=O)N[C@@H](Cc2c[nH]cn2)C(=O)N2CCC[C@H]2C(=O)N[C@@H](Cc2ccccc2)C(=O)O)NC(=O)[C@H](Cc2ccc(O)cc2)NC1=O (H-DR[hCys]Y[hCys]HPF-OH; disulfide 3-5) | – | – | 8.48 | 0.49
15 | 0.0009 µM | 0.000813 µM | CC[C@H](C)[C@H](NC(=O)[C@@H]1CCCN1C(=O)[C@H](Cc1c[nH]cn1)NC(=O)[C@@H]1CCSSCC[C@H](NC(=O)[C@H](CCCN=C(N)N)NC(=O)CNC)C(=O)N[C@@H](Cc2ccc(O)cc2)C(=O)N1)C(=O)O (H-[Sar]R[hCys]Y[hCys]HPI-OH; disulfide 3-5) | inactive | inactive | – | –
16 | 0.015 µM | – | H-DRCYIHPF-OH | – | – | 7.68 | 0.092
